Data reported in ChEMBL document CHEMBL5107950, “Structure-based design of haloperidol analogues as inhibitors of acetyltransferase Eis from Mycobacterium tuberculosis to overcome kanamycin resistance” (RSC Med Chem, 2021).
Values after ≈ are worked out from the molar mass of the structure shown. Active and inactive are the calls of the source. The rule behind the calls is not given here.

Assays:
[1] = tested on: Mycobacterium tuberculosis; test: Potentiation of kanamycin-induced antibacterial activity against Mycobacterium tuberculosis H37Rv mc2 6230 with Eis C-14T mutation assessed as kanamycin MIC incubated for 1 week by resazurin staining based microdilution method; type: functional; conditions: time 1 weeks
Method in brief: (§1)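 Microdilution in 7H9 + 10% OADC, 0.5% glycerol, 0.05% tyloxapol, 0.2% casamino acids, 24 µg/mL pantothenate. […] Culture at 0.5 McFarland diluted 1:100 and added. Incubated one week at 37 °C, then 5 µL of 2.5 mg/mL resazurin added, read after two days. Duplicate.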

[2] = tested on: Mycobacterium tuberculosis; test: Potentiation of kanamycin-induced antibacterial activity against Mycobacterium tuberculosis mc2 6230-K204 with Eis C-14T mutation assessed as kanamycin MIC incubated for 1 week by resazurin staining based microdilution method; type: functional; conditions: time 1 weeks; method in brief: as §1
[3] = tested on: Mycobacterium tuberculosis; test: Antibacterial activity against Mycobacterium tuberculosis mc2 6230 with Eis C-14T mutation assessed as inhibition of bacterial growth incubated upto 3 weeks hrs by resazurin dye based double-dilution method; type: functional
Method in brief: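 Double-dilution broth MIC. Media: M. smegmatis, Mueller-Hinton; M. abscessus, 7H9 + 0.05% Tween80 + 0.4% glycerol; mc²6230, 7H9 + 0.05% tyloxapol, 0.5% glycerol, 10% OADC, 0.2% casamino acids, 24 µg/mL pantothenate; other mycobacteria, 7H9 + 0.05% Tween80, 0.4% glycerol, 10% ADC. Inoculum from agar set to 0.5 McFarland, then diluted 1:100.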

[4] = tested on: Mycobacterium tuberculosis; test: Antibacterial activity against Mycobacterium tuberculosis H37Rv mc2 6230 with Eis C-14T mutation assessed as inhibition of bacterial growth at 100 uM incubated for 1 week by resazurin staining based microdilution method; type: functional, organism-based; conditions: time 1.0 weeks
[5] = tested on: Mycobacterium tuberculosis; test: Antibacterial activity against Mycobacterium tuberculosis mc2 6230-K204 with Eis C-14T mutation inhibition of bacterial growth at 100 uM incubated for 1 week by resazurin staining based microdilution method; type: functional, organism-based; conditions: time 1.0 weeks

SMILES	MIC [1]	MIC [2]	MIC [3]	inhibition [4]	inhibition [5]
O=C(CCCN1CCCCC1)c1ccc(F)cc1 [PRIMAPERONE]	<=1.25 ug ml-1	>10 µg/mL			
O=C(CCCN1CCC(O)CC1)c1ccc(F)cc1	<=1.25 ug ml-1	>10 µg/mL			
N=C(N)NCCCC(=O)c1ccc(F)cc1	<=1.25 ug ml-1	>10 µg/mL	>64 µM		
O=C(CCCN1CC=C(c2ccc(Cl)cc2)CC1)c1ccc(F)cc1			32 µM (≈ 11.5 µg/mL)	Active	Active
O=C(CCCN1CCC(O)(c2ccccc2)CC1)c1ccc(F)cc1	<=1.25 ug ml-1	>10 µg/mL	>64 µM		
CC(C)(C)c1ccc(C(=O)CCCN2CCC(O)(c3ccc(Cl)cc3)CC2)cc1			2 µM (≈ 0.828 µg/mL)		
O=C(CCCN1CCC(c2ccc(Cl)cc2)CC1)c1ccc(F)cc1			64 µM (≈ 23 µg/mL)	Active	Active
CCc1ccc(C(=O)CCCN2CCC(O)(c3ccc(Cl)cc3)CC2)cc1			15.6 µM (≈ 6.02 µg/mL)		
CC(C)c1ccc(C(=O)CCCN2CCC(O)(c3ccc(Cl)cc3)CC2)cc1			7.8 µM (≈ 3.12 µg/mL)		
Cc1ccc(C(=O)CCCN2CCC(O)(c3ccc(Cl)cc3)CC2)cc1			31.3 µM (≈ 11.6 µg/mL)		
CC(C)(C)c1ccc(C(=O)CCCN2CCC(O)(c3ccc(Br)cc3)CC2)cc1			4 µM (≈ 1.83 µg/mL)		
